According to ChEMBL document CHEMBL1135577, “Synthesis and biological evaluation of structurally highly modified analogues of the antimitotic natural product curacin A” (J Med Chem, 2002):
Values belong to the compound of their own block, whether it stands above or below them. Calls of active or inactive are those of the source. The calls are words filed in the database; no cut-off is given here.

Assays:
2008 [1] = assay: 50% Growth inhibitory concentration( GI 50 ) by using 2008 human ovarian carcinoma cell lines.; format: functional
Procedure, shortened: (§1)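 Cultured human tumor cells were seeded at 500-2000 cells/well, allowed to attach for 48 h, then exposed continuously for 48 h to DMSO vehicle or agent at five concentrations (e.g., 50-0.08 μM, 10-0.016 μM or 1-0.0016 μM series), each in quadruplicate. A time-zero plate was included. Cell number was read by MTS/phenazine methanesulfonate at A490-A630. Values are means (N = 4 over 10 concentrations) ± SD.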

A2780 [2] = assay: Compound was tested for Tubulin polymerization inhibition by using human ovarian cancer cell lines.; format: functional
Procedure, shortened: (§2)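 Tubulin (10 μM final, 1 mg/mL) was preincubated with agent in DMSO (4% v/v final) and 0.8 M monosodium glutamate for 15 min at 30 °C, then cooled to 0 °C and GTP (0.4 mM final) added. Turbidity at 350 nm was followed for 20 min at 30 °C. […] Values are averages of two determinations.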

A2780 [3] = assay: Tested for colchicine binding inhibition, using human ovarian cancer cell lines (at 5 uM ); format: functional
Procedure, shortened: (§3)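 [3H]colchicine (5 μM) was incubated with 1 μM tubulin and agent (1-250 μM) or DMSO vehicle (5% v/v) at 30 °C for 15 min or 37 °C for 10 min, in 1 M monosodium glutamate, 0.1 M glucose-1-phosphate, 1 mM MgCl2, 1 mM GTP and 0.5 mg/mL BSA. Samples were filtered through DEAE-cellulose and counted by scintillation. Values are means (N = 9 over four concentrations) ± SD.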

PC-3 [4] = assay: 50% Growth inhibitory concentration by using PC -3 human prostate carcinoma cell lines (48h continuous exposure); format: functional; details: PC-3, 48 h; procedure, shortened: as §1
MCF7 = assay: Tested for 50% growth inhibitory concentration by using MCF-7 cell lines.; format: functional; details: Homo sapiens; procedure, shortened: as §1
Tubulin (Bos taurus) [5] = assay: Inhibition of tubulin polymerization of purified bovine brain tubulin
2008 [6] = assay: Compound was tested for 50% growth inhibitory concentration by using human ovarian carcinoma cell lines (2008); format: functional; procedure, shortened: as §1
A2780 [7] = assay: Compound was tested for Tubulin polymerization inhibition by using human ovarian carcinoma cell lines.; format: functional; procedure, shortened: as §2
A2780 [8] = assay: Compound was tested for colchicine Binding Inhibition by using human ovarian carcinoma cell line (at 5 uM ); format: functional; procedure, shortened: as §3
MDA-MB-231 = assay: Compound was tested for 50% Growth Inhibitory concentration by using MDA-MB-231 cell lines.; format: functional; details: Homo sapiens; procedure, shortened: as §1
PC-3 [9] = assay: Compound was tested for 50% growth inhibitory concentration by using human prostate carcinoma cell lines (PC -3); format: functional; procedure, shortened: as §1
Tubulin (Bos taurus) [10] = assay: Ability to inhibit the GTP/glutamate-induced polymerization of tubulin
A2780 [11] = assay: Compound was tested for Tubulin polymerization inhibition by using human ovarian carcinoma cell lines.;NA means not active; format: functional, cell-based; procedure, shortened: as §2
A2780 [12] = assay: Compound was tested for colchicine binding inhibition by using human ovarian carcinoma cell lines (at 5 uM );NA means not active; format: functional, cell-based; procedure, shortened: as §3
A2780 [13] = assay: Compound was tested for 50% Growth Inhibitory concentration by using A2780 cell lines.; details: Homo sapiens
A2780 [14] = assay: Compound was tested for colchicine binding inhibition by using human ovarian carcinoma cell line (at 5 uM ); format: functional; procedure, shortened: as §3

Compound: C=CC[C@@H](CC/C(C)=C/C=C/CC/C=C\c1csc([C@@H]2C[C@@H]2C)n1)OC
- inhibition at 5 µM (A2780 [3]): 74%
- GI50 (MCF7): 300 nM
- IC50 (Tubulin (Bos taurus) [5]): 740 nM

Compound: COc1cc(/C=N\OC/C=C/C=C(\C)CCC(O)c2cccs2)cc(OC)c1OC (stereo unspecified)
- GI50 2008 [6]: 240 nM
- TPI (A2780 [7]): 100%
- inhibition at 5 µM (A2780 [8]): 48%
- GI50 (MDA-MB-231): 120 nM
- GI50 (PC-3 [9]): 250 nM
- IC50 (Tubulin (Bos taurus) [10]): 170 nM

Compound: C=CC[C@@H](CC/C(C)=C/C=C/CC/C=C\c1csc(C(C)(C)C)n1)OC
- GI50 2008 [1]: 300 nM
- TPI (A2780 [2]): 100%
- inhibition at 5 µM (A2780 [3]): 38%
- GI50 (PC-3 [4]): 240 nM

Compound: COc1cc(/C=N\OC[C@H]2C[C@@H]2C2C[C@]2(C)CCC(O)c2cccs2)cc(OC)c1OC (stereo partly specified)
- GI50 2008 [6]: 9900 nM
- TPI (A2780 [7]): 26%
- inhibition at 5 µM (A2780 [8]): < 10%
- GI50 (MDA-MB-231): 980 nM
- GI50 (PC-3 [9]): 1200 nM

Compound: C/C=C\[C@@H]1CSC([C@@H]2C[C@@H]2C)=N1
- NA (A2780 [11]): inactive
- NA (A2780 [12]): inactive

Compound: C=CCC1(CC/C(C)=C/C=C/CC/C=C\[C@@H]2CSC([C@@H]3C[C@@H]3C)=N2)OCCO1
- inhibition at 5 µM (A2780 [3]): 92%
- GI50 (MCF7): 30 nM
- IC50 (Tubulin (Bos taurus) [5]): 780 nM

Compound: C=CC[C@@H](CC/C(C)=C/C=C/CC/C=C\[C@@H]1COC(C(C)(C)C)=N1)OC
- GI50 2008 [1]: 450 nM
- TPI (A2780 [2]): 0%
- inhibition at 5 µM (A2780 [3]): < 10%
- GI50 (PC-3 [4]): 6200 nM

Compound: C=CC[C@@H](CC/C(C)=C/C=C/CC/C=C\c1coc(C(C)(C)C)n1)OC
- GI50 2008 [1]: > 50000 nM
- TPI (A2780 [2]): 51%
- inhibition at 5 µM (A2780 [3]): < 10%
- GI50 (PC-3 [4]): > 50000 nM

Compound: C=CC[C@@H](CC/C(C)=C/C=C/CC/C=C\[C@@H]1CSC([C@@H]2C[C@@H]2C)=N1)OCOC
- inhibition at 5 µM (A2780 [3]): 81%
- GI50 (MCF7): 220 nM
- IC50 (Tubulin (Bos taurus) [5]): 640 nM

Compound: C=CC[C@@H](CC/C(C)=C/C=C/CC/C=C\[C@H](CSC(=O)[C@@H]1C[C@@H]1C)NC(C)=O)OC
- inhibition at 5 µM (A2780 [3]): 9%
- GI50 (MCF7): 4200 nM
- IC50 (Tubulin (Bos taurus) [5]): 1500 nM

Compound: COC[C@H]1C[C@H]1C1=NC(COC/C=C(\C)CC/C=C(\C)CCC=C(C)C)CS1 (stereo partly specified)
- GI50 (A2780 [13]): > 25000 nM

Compound: C=CC[C@@H](CC/C(C)=C/C=C\CC/C=C\[C@@H]1CSC([C@@H]2C[C@@H]2C)=N1)OC [CURACIN B]
- inhibition at 5 µM (A2780 [3]): 56%
- GI50 (MCF7): 320 nM
- IC50 (Tubulin (Bos taurus) [5]): 820 nM

Compound: C=CC[C@@H](CC[C@@]1(C)C[C@@H]1[C@H]1C[C@@H]1CC/C=C\[C@@H]1COC([C@@H]2C[C@@H]2C)=N1)OC
- GI50 2008 [6]: 18000 nM
- TPI (A2780 [7]): 59%
- inhibition at 5 µM (A2780 [14]): < 10%
- GI50 (MDA-MB-231): 18000 nM
- GI50 (PC-3 [9]): 49000 nM

Now from value to compound, other results behind:

- GI50 (PC-3 [4]): 21000 nM
Compound: COc1cc(CCCCCCCC(C)CCC(O)c2cccs2)cc(OC)c1OC (stereo unspecified)
- GI50 2008 [1]: 26000 nM
- TPI (A2780 [2]): 15%
- inhibition at 5 µM (A2780 [3]): < 10%

- GI50 (MCF7): > 10000 nM
- IC50 (Tubulin (Bos taurus) [5]): 5400 nM
Compound: C=CC[C@@H](CC/C(C)=C/C=C/CC/C=C\[C@@H]1CSC([C@@H]2C[C@@H]2C)=N1)OCC(F)(F)C(F)(F)C(F)(F)F
- inhibition at 5 µM (A2780 [3]): 12%

- GI50 (MCF7): 300 nM
- IC50 (Tubulin (Bos taurus) [5]): 920 nM
Compound: C=CCCC1=N[C@H](/C=C\CC/C=C/C=C(\C)CC[C@H](CC=C)OC)CS1
- inhibition at 5 µM (A2780 [3]): 83%

- GI50 (MCF7): > 10000 nM
- IC50 (Tubulin (Bos taurus) [5]): > 80000 nM
Compound: C=CC[C@@H](CC/C(C)=C/C=C/CC/C=C\[C@@H]1CSC([C@@H]2C[C@@H]2C)=N1)OC(=O)c1ccccc1
- inhibition at 5 µM (A2780 [3]): 5%

- IC50 (Tubulin (Bos taurus) [5]): > 50000 nM
Compound: CCCCCCCc1cccc(CC/C=C\[C@@H]2CSC([C@@H]3C[C@@H]3C)=N2)c1

- IC50 (Tubulin (Bos taurus) [5]): > 50000 nM
Compound: CCCCCCCCCCCC/C=C\[C@@H]1CSC([C@@H]2C[C@@H]2C)=N1
